Data published in ChEMBL document CHEMBL2176944, “2-(3-Oxo-1,3-diphenylpropyl)malonic acids as potent allosteric ligands of the PIF pocket of phosphoinositide-dependent kinase-1: development and prodrug concept” (J Med Chem, 2012).
pEC50, pKd: −log10 of the molar value. Calls of active or inactive are those of the source. The rule behind the calls is not given here.

Legend:
[1] = target: T1, 3-phosphoinositide-dependent protein kinase 1 (Homo sapiens) (UniProt O15530); assay: Activation of PDK1 using KTFCGTPEYLAPEVRR as substrate and [gamma32P]-ATP/Mg2+ by phosphor imaging analysis relative to control
T1 sequence (whole entry): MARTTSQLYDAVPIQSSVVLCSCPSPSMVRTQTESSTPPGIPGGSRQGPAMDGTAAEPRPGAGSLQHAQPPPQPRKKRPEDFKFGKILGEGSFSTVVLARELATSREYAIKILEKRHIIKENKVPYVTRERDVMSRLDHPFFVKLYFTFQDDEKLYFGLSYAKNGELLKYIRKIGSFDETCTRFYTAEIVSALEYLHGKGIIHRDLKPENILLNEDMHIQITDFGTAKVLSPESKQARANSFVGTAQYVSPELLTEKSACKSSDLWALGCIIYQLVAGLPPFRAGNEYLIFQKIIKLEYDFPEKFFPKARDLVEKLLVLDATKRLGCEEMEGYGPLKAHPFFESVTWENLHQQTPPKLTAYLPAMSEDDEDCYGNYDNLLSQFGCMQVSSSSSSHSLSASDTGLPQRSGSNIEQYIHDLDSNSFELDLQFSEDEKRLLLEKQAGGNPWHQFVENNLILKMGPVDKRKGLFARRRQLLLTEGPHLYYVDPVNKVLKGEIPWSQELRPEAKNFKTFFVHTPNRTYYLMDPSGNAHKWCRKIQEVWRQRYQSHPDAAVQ
Method in brief: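 Radioactive kinase assay with 0.25 μM PDK1 and [γ32P]ATP. Phosphorylated peptide was captured on P81 phosphocellulose paper and detected by phosphorimaging. Activation is expressed relative to DMSO control (=100%). AC50 is the concentration giving half-maximal activation. Values are the mean of at least two independent experiments.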

[2] = target: Serine/threonine-protein kinase N2 (Homo sapiens) (UniProt Q16513); assay: Activation of PRK2 at 50 uM relative to control
Chain of Serine/threonine-protein kinase N2 (Homo sapiens) (Q16513 whole entry, looked up): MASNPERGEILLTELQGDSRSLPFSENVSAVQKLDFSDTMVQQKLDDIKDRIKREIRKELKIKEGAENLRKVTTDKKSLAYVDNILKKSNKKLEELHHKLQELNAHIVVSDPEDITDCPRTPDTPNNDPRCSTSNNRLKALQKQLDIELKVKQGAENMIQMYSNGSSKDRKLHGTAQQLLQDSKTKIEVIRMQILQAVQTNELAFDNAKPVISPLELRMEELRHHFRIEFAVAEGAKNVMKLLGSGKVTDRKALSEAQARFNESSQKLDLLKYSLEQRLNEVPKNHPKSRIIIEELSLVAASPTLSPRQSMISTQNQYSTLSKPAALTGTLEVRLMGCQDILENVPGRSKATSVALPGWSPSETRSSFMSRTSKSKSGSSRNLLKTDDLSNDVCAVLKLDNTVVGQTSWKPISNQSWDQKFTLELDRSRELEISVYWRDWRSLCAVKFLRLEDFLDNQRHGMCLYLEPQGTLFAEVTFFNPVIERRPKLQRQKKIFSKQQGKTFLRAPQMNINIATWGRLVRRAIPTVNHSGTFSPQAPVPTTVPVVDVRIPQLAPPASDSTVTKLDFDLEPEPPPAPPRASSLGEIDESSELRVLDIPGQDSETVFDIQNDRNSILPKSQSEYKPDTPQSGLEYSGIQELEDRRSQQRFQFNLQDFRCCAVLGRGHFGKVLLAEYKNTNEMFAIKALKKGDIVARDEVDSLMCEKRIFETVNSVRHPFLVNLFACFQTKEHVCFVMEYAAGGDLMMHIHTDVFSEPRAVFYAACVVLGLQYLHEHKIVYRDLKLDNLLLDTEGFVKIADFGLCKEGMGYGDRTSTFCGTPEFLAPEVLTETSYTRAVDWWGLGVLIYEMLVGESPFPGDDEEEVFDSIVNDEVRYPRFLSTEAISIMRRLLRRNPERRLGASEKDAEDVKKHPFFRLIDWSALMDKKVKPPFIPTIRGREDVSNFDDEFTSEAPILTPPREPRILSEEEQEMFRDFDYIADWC

[3] = Activation of PKA at 50 uM relative to control
[4] = target: Serine/threonine-protein kinase N2 (Homo sapiens) (UniProt Q16513); assay: Activation of PRK2 at 2 uM relative to control
[5] = Activation of PKA at 2 uM relative to control
[6] = target: RAC-alpha serine/threonine-protein kinase (Homo sapiens) (UniProt P31749); assay: Activation of PKBalpha at 50 uM relative to control
Chain of RAC-alpha serine/threonine-protein kinase (Homo sapiens) (P31749 whole entry): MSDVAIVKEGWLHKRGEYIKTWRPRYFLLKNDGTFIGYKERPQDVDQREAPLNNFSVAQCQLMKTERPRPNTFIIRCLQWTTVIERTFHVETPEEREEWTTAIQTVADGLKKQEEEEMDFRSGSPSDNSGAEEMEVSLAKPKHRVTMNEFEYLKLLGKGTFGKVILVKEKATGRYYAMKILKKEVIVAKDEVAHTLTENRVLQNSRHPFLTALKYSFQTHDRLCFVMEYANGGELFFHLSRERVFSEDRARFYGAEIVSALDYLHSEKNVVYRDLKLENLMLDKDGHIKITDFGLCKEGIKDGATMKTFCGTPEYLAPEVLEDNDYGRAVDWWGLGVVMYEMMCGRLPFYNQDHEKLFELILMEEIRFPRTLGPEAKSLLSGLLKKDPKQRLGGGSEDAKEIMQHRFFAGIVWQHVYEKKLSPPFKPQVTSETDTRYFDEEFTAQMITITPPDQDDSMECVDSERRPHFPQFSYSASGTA

[7] = target: RAC-alpha serine/threonine-protein kinase (Homo sapiens) (UniProt P31749); assay: Activation of PKBalpha at 2 uM relative to control
[8] = target: T2, Serine/threonine-protein kinase Sgk1 (Homo sapiens) (UniProt O00141); assay: Activation of SGK at 2 uM relative to control
T2 sequence (whole entry): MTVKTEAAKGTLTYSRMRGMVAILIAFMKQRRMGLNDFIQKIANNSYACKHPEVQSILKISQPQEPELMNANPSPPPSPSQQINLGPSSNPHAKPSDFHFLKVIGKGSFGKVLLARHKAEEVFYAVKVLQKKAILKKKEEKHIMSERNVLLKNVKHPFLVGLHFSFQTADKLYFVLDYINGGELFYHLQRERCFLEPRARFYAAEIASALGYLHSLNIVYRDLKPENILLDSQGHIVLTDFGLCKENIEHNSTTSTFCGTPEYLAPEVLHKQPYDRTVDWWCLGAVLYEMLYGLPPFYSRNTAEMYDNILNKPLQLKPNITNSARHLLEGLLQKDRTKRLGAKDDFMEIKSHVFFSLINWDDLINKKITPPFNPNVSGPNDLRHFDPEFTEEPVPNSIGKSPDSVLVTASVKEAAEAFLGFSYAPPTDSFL

[9] = target: T2, Serine/threonine-protein kinase Sgk1 (Homo sapiens); assay: Activation of SGK at 50 uM relative to control
[10] = target: T3, Protein kinase C zeta type (Homo sapiens) (UniProt Q05513); assay: Activation of PKCzeta at 50 uM relative to control
T3 sequence (whole entry): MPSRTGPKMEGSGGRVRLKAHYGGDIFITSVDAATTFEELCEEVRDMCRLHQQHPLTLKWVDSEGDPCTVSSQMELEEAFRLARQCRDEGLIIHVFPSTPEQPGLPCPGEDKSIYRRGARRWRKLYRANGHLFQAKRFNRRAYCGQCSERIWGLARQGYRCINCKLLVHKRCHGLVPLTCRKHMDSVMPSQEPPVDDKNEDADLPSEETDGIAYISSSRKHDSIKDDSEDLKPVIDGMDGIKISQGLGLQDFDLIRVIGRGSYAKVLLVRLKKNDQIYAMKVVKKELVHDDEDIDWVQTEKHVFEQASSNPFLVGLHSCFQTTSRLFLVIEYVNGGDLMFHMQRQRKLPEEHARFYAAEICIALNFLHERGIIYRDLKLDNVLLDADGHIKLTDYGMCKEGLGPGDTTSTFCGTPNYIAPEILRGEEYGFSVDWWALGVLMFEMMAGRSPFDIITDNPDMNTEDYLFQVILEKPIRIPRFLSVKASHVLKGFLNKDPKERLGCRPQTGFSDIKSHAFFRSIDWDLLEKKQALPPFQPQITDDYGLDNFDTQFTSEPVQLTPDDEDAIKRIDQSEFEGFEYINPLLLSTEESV

[11] = target: T3, Protein kinase C zeta type (Homo sapiens); assay: Activation of PKCzeta at 2 uM relative to control
[12] = target: Ribosomal protein S6 kinase beta-1 (Homo sapiens) (UniProt P23443); assay: Activation of S6K1 at 2 uM relative to control
Chain of Ribosomal protein S6 kinase beta-1 (Homo sapiens) (P23443 whole entry, looked up): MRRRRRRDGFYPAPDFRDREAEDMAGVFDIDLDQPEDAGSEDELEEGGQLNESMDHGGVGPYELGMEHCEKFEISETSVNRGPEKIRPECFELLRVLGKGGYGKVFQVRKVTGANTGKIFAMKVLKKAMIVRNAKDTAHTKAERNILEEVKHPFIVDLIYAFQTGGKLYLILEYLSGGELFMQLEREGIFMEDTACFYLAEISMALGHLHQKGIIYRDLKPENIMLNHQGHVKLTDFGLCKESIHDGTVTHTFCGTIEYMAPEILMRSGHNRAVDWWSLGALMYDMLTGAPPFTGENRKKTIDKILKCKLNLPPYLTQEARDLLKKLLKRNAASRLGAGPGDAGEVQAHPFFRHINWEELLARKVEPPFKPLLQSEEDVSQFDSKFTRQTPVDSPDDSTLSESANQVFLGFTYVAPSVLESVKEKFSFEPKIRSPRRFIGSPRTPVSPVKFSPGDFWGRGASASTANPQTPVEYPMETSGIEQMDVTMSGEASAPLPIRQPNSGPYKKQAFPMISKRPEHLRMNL

[13] = target: Ribosomal protein S6 kinase beta-1 (Homo sapiens) (UniProt P23443); assay: Activation of S6K1 at 50 uM relative to control
[14] = target: T1, 3-phosphoinositide-dependent protein kinase 1 (Homo sapiens); assay: Increase in thermal stability of PDK1 assessed as concentration required to increase 1.5 degC thermal stability by differential scanning fluorimetry
Method in brief: (§1)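 PDK1 (1 μM) in 10 mM HEPES pH 7.5, 150 mM NaCl, 1 mM DTT and 1/1000 SYPRO Orange, with ligand at 1% final DMSO, was heated from 25–70 °C in 0.3 °C steps. Tm came from a Boltzmann fit, and ΔTm is relative to DMSO control, each point from duplicates. EC50 was fitted from ΔTm versus concentration, along with the concentration giving a 1.5 °C shift.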

[15] = target: T1, 3-phosphoinositide-dependent protein kinase 1 (Homo sapiens); assay: Increase in thermal stability of PDK1 by differential scanning fluorimetry relative to control; method in brief: as §1
[16] = target: T4, 3-phosphoinositide-dependent protein kinase 1 (Homo sapiens, UniProt O15530); assay: Increase in thermal stability of PDK1 by differential scanning fluorimetry; method in brief: as §1
T4 sequence (O15530 whole entry): T1 sequence (whole entry)

L6 = assay: Cellular uptake in rat L6 cells at 20 uM up to 100 mins by mass spectroscopy analysis; type: ADME, cell-based; settings: l6, 100 min
[17] = Activation of MSK at 50 uM relative to control
[18] = Activation of MSK at 2 uM relative to control
[19] = Activation of RSK at 2 uM relative to control
[20] = Activation of RSK at 50 uM relative to control
[21] = target: T4, 3-phosphoinositide-dependent protein kinase 1; assay: Binding affinity to PDK1

## O=C(C[C@@H](c1ccccc1)C(C(=O)O)C(=O)O)c1ccc(C(F)(F)F)cc1
[1]
  max activation: 2

## O=C(C[C@H](c1ccccc1)C(C(=O)O)C(=O)O)c1ccc(C(F)(F)F)cc1
[1]
  max activation: 5.5

## O=C(O)/C=C(/CCc1ccc(Cl)cc1)c1ccccc1
[2]
  Activity: inactive
[3]
  Activity: 74%
[4]
  Activity: inactive
[5]
  Activity: inactive
[6]
  Activity: inactive
[7]
  Activity: inactive
[8]
  Activity: inactive
[9]
  Activity: inactive
[10]
  Activity: inactive
[11]
  Activity: inactive
[12]
  Activity: inactive
[13]
  Activity: 84%

## O=C(CC(c1ccc2ccccc2c1)C(C(=O)O)C(=O)O)c1ccc(I)cc1 (racemic)
[14]
  Activity: 18.9 µM
[15]
  ΔTm: 2.4 °C
[16]
  pEC50: 4.89
[1]
  max activation: 3.6

## O=C(CC(c1ccccc1)C(C(=O)O)C(=O)O)c1ccc(C(F)(F)F)cc1 (racemic)
L6
  Drug uptake: Not Active
[17]
  Activity: inactive
[18]
  Activity: inactive
[19]
  Activity: inactive
[20]
  Activity: 140%
[2]
  Activity: inactive
[3]
  Activity: 80%
[4]
  Activity: inactive
[5]
  Activity: inactive
[6]
  Activity: inactive
[7]
  Activity: inactive
[8]
  Activity: inactive
[9]
  Activity: inactive
[10]
  Activity: inactive
[11]
  Activity: inactive
[12]
  Activity: 82%
[13]
  Activity: 46%
[14]
  Activity: 67.6 µM
[15]
  ΔTm: 3.9 °C
[16]
  pEC50: 4.07
[1]
  max activation: 5.5

## O=C(CC(c1ccccc1)C(C(=O)O)C(=O)O)c1ccc(I)cc1 (racemic)
[14]
  Activity: 30.9 µM
[15]
  ΔTm: 5.2 °C
[16]
  pEC50: 4.22
[1]
  max activation: 4

## O=C(CC(c1ccccc1)C(C(=O)O)C(=O)O)c1ccc2c(c1)[nH]c1ccccc12 (racemic)
[14]
  Activity: 18.2 µM
[15]
  ΔTm: 4.9 °C
[16]
  pEC50: 4.52
[1]
  max activation: 3.6

## CCc1ccc(C(=O)CC(CC(=O)O)c2ccccc2)cc1 (racemic)
[1]
  max activation: 2

## CCc1ccc(C(=O)CC(c2ccc(Cl)cc2)C(C(=O)O)C(=O)O)cc1 (racemic)
[1]
  max activation: 3

## CCc1ccc(C(=O)CC(c2ccccc2)C(C(=O)O)C(=O)O)cc1 (racemic)
[1]
  max activation: 5

## COc1ccc2cc(C(=O)CC(c3ccccc3)C(C(=O)O)C(=O)O)ccc2c1 (racemic)
[1]
  max activation: 3.6

## O=C(CC(c1cc(-c2ccccc2)cs1)C(C(=O)O)C(=O)O)c1ccc(C(F)(F)F)cc1 (racemic)
[1]
  max activation: inactive

## O=C(CC(c1ccc(Cl)cc1)C(C(=O)O)C(=O)O)c1ccc(Br)cc1 (racemic)
[1]
  max activation: 3

## O=C(CC(c1ccc(Cl)cc1)C(C(=O)O)C(=O)O)c1ccc(C(F)(F)F)cc1 (racemic)
[1]
  max activation: 3.5

## O=C(CC(c1ccc(Cl)cc1)C(C(=O)O)C(=O)O)c1ccc(Cl)cc1 (racemic)
[1]
  max activation: 2

## O=C(CC(c1ccc(Cl)cc1)C(C(=O)O)C(=O)O)c1ccc(I)cc1 (racemic)
[1]
  max activation: 3.8

## O=C(CC(c1ccc(Cl)cc1)C(C(=O)O)C(=O)O)c1ccc(O)cc1 (racemic)
[1]
  max activation: inactive

## O=C(CC(c1ccc2ccccc2c1)C(C(=O)O)C(=O)O)c1ccc2ccccc2c1 (racemic)
[1]
  max activation: 4.8

## O=C(CC(c1ccccc1)C(C(=O)O)C(=O)O)c1c[nH]c2ccccc12 (racemic)
[1]
  max activation: 3

## O=C(CC(c1ccccc1)C(C(=O)O)C(=O)O)c1ccc(Br)cc1 (racemic)
[1]
  max activation: 3.7

## O=C(CC(c1ccccc1)C(C(=O)O)C(=O)O)c1ccc(Cl)cc1 (racemic)
[17]
  Activity: inactive
[18]
  Activity: inactive
[19]
  Activity: inactive
[20]
  Activity: 160%
[2]
  Activity: inactive
[3]
  Activity: inactive
[4]
  Activity: inactive
[5]
  Activity: inactive
[6]
  Activity: inactive
[7]
  Activity: inactive
[8]
  Activity: inactive
[9]
  Activity: inactive
[10]
  Activity: inactive
[11]
  Activity: inactive
[12]
  Activity: 84%
[13]
  Activity: 47%
[1]
  max activation: 4

## O=C(CC(c1ccccc1)C(C(=O)O)C(=O)O)c1ccc(Oc2ccccc2)cc1 (racemic)
[1]
  max activation: 7

## O=C(CC(c1ccccc1)C(C(=O)O)C(=O)O)c1ccc2c(ccc3ccccc32)c1 (racemic)
[1]
  max activation: 3.7

## O=C(CC(c1ccccc1)C(C(=O)O)C(=O)O)c1ccc2ccccc2c1 (racemic)
[1]
  max activation: 4

## O=C(CC(c1ccccc1)C(C(=O)O)C(=O)O)c1cccc(Cl)c1 (racemic)
[1]
  max activation: 2.6

## O=C(O)CC(CC(=O)c1ccc(Br)cc1)c1ccccc1 (racemic)
[1]
  max activation: 2

## O=C(O)CC(CC(=O)c1ccc(C(F)(F)F)cc1)c1ccc(Cl)cc1 (racemic)
[1]
  max activation: inactive

## O=C(O)CC(CC(=O)c1ccc(C(F)(F)F)cc1)c1ccccc1 (racemic)
[1]
  max activation: 4

## O=C(O)CC(CC(=O)c1ccc(Cl)cc1)c1ccc(Cl)cc1 (racemic)
[1]
  max activation: inactive

## O=C(O)CC(CC(=O)c1ccc(Cl)cc1)c1ccccc1 (racemic)
[1]
  max activation: 3

## O=C(O)CC(CC(=O)c1ccc(I)cc1)c1ccc(Cl)cc1 (racemic)
[1]
  max activation: 2.5

## O=C(O)CC(CC(=O)c1ccc(I)cc1)c1ccccc1 (racemic)
[1]
  max activation: 4

## O=C(O)CC(CC(=O)c1ccc(Oc2ccccc2)cc1)c1ccccc1 (racemic)
[1]
  max activation: 2.8

## O=C(O)CC(CC(=O)c1ccc2c(ccc3ccccc32)c1)c1ccccc1 (racemic)
[1]
  max activation: 1.5

## O=C(O)CC(CC(=O)c1ccc2cc(O)ccc2c1)c1ccccc1 (racemic)
[1]
  max activation: 3

## O=C(O)CC(CC(=O)c1ccc2ccccc2c1)c1ccc2ccccc2c1 (racemic)
[1]
  max activation: 3.4

## O=C(O)CC(CC(=O)c1ccc2ccccc2c1)c1ccccc1 (racemic)
[1]
  max activation: 2.5

## O=C(O)CC(CC(=O)c1cccc(Cl)c1)c1ccccc1 (racemic)
[1]
  max activation: 2.5

## H-REPRILSEEEQEMFRDFDYIADWC-OH
[14]
  Activity: 3.1 µM
[15]
  ΔTm: 7.3 °C
[16]
  pEC50: 4.85
[1]
  max activation: 3.4
[21]
  pKd: 7.37
